Bioassay records deposited in PubChem BioAssay by Sanford-Burnham Center for Chemical Genomics.
hIAP inh – blocks human intestinal alkaline phosphatase; purified IAP, CDP-Star luminescence, 30 min; inhibition, % at 10 µM; AID 2544; P09923; 0.12% of 330,000 active;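 active = inhibition reaching a set limit with compound at 10 µM in the primary screen, cut at about 35% in these data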;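 also: plate controls were DMSO wells with enzyme for no effect and no-enzyme buffer wells for full effect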
Target sequence (P09923 whole entry, looked up): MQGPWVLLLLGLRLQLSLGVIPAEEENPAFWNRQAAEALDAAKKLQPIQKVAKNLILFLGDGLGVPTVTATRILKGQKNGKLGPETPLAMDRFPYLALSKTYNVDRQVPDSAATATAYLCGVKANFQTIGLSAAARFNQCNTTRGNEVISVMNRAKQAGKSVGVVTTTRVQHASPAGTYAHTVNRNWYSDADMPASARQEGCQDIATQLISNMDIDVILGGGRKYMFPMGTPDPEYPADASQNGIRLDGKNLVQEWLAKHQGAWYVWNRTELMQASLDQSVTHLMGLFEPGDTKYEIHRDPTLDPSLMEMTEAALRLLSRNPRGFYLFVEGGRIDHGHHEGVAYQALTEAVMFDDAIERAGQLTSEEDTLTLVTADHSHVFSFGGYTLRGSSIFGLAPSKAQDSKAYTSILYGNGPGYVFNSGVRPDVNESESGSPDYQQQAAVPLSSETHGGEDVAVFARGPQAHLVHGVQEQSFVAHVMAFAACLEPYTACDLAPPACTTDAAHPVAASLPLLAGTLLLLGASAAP
bIAP act – intestinal alkaline phosphatase (bovine) activation; 0.17% of 200,000 active; purified bovine IAP, CDP-star luminescence, 30 min; stronger effect = higher value; fold of DMSO-control signal, blank-subtracted; activation factor at 20 µM; AID 1016;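 active = activation factor of 2 or more at 20 µM, a signal rise over negative controls twice the positive control's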
mIAP activ – increases mouse intestinal alkaline phosphatase activity; muIAP, CDP-Star luminescence, 30 min; stronger effect = higher value; 1 = vehicle-only enzyme signal, 0 = enzyme-free wells; activation factor at 10 µM; 0.24% of 330,000 active;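 active = activation factor of at least 2 at 20 µM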
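System: mouse IAP enzyme. Reagent: CDP-Star chemiluminescent phosphatase substrate. Benchmarks: DMSO wells, no-enzyme wells. Times: 30 min enzyme-substrate-compound incubation at room temperature. Detection: luminescence from enzymatic CDP-Star hydrolysis. Doses: test compounds delivered from DMSO solution.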
bIAP inh – blocks bovine intestinal alkaline phosphatase activity. 190,000 tested, under 10 active. inhibition, % at 20 µM. AID 1019. purified bovine IAP, CDP-star luminescence, 30 min;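 active = over 50% inhibition of intestinal alkaline phosphatase at 20 µM in the single-dose screen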
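Incubation: 30 min reaction at room temperature / Material: purified bovine intestinal alkaline phosphatase (IAP) enzyme / Input: enzyme at 1/65,000,000 dilution / Dosing: 20 µM single dose / Signal: CDP-star luminescence signal / Reagent: CDP-star chemiluminescent phosphatase substrate, 30 µM final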
mIAP inh – mouse IAP inhibition; purified mouse IAP, CDP-Star luminescence, 30 min; inhibition, % at 10 µM; 0.2% of 330,000 active; AID 2806;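 active = inhibition of at least 40% at 10 µM in the primary screen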;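 also: plate controls were DMSO with enzyme for no effect and no enzyme wells for full effect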
hIAP act – human IAP activation. P09923. 0.16% of 330,000 active. purified human IAP, CDP-Star luminescence, 30 min; stronger effect = higher value; 1 = vehicle-only enzyme, 0 = enzyme-free background. activation factor at 10 µM. AID 2524;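 active = activation factor of the enzyme at least 2-fold when tested at 20 µM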
* hit, by the source's call. Sampled rows, rich in hits. Any-hit rate of the full collection: about 0.72%.

Screening CC1CCCCC1NC(=S)Nc1cccc(S(=O)(=O)N(C)C)c1 (centres undefined) returned hIAP inh -12.1, bIAP act 0.8, mIAP activ 2.92*, bIAP inh 23.6, mIAP inh -191.7 and hIAP act 1.12.
Screening COc1ccc(CNC(=S)NC(C)CCc2ccccc2)cc1 (centres undefined) returned hIAP inh -1.4, bIAP act 0.8, mIAP activ 2.4*, bIAP inh 19.7, mIAP inh -140.4 and hIAP act 1.01.
Cc1cc(C)cc(NC(=S)NCCSc2ccc(Cl)cc2)c1 was read as hIAP inh -2.2, bIAP act 1, mIAP activ 2.29*, bIAP inh -4.1, mIAP inh -128.5 and hIAP act 1.02.
Screening COCCn1nnnc1C(c1cc2cc(C)ccc2[nH]c1=O)N1CCc2ccccc21 (centres undefined) returned hIAP inh 14.6, bIAP act 0.9, mIAP activ 0.613, bIAP inh 7.3, mIAP inh 38.7 and hIAP act 0.854.
S=C(NCCSCc1c(Cl)cccc1Cl)Nc1ccccc1 was read as hIAP inh -6.5, bIAP act 0.7, mIAP activ 2.48*, bIAP inh 26.2, mIAP inh -148.5 and hIAP act 1.06.
For CSCCC(NC(=O)c1ccc([N+](=O)[O-])cc1Cl)C(=O)OC(C)C(=O)NCc1ccco1 (centres undefined) the results were hIAP inh -7.5, mIAP activ 1.06, mIAP inh -6.1 and hIAP act 1.07.
C/C(=N\Nc1cccc2cccnc12)c1ccccc1O was read as hIAP inh 4.2, bIAP act 1, mIAP activ 0.924, bIAP inh 1.7, mIAP inh 7.6 and hIAP act 0.958.
For COC(=O)c1cc(NC(=O)Nc2ccccc2)ccc1Cl the results were hIAP inh -2.6, bIAP act 0.6, mIAP activ 2.5*, bIAP inh 44.1, mIAP inh -150.3 and hIAP act 1.03.
For CCOC(=O)c1ccc2c(c1)C1C=CCC1C(C(=O)O)N2 (centres undefined) the results were hIAP inh -3.3, bIAP act 0.8, mIAP activ 0.454, bIAP inh 18.3, mIAP inh 54.6* and hIAP act 1.03.
Screening COc1ccc(C2=NOC(Cn3nc(-c4ccccc4)cc3C(=O)NCc3ccc(C)cc3)C2)cc1 (centres undefined) returned hIAP inh -8.3, mIAP activ 3.31*, mIAP inh -231.1 and hIAP act 1.08.
For O=C(O)c1ccc(N=Nc2c(O)[nH]c3ccc(Br)cc23)cc1 the results were hIAP inh 8.6, mIAP activ 0.891, mIAP inh 10.9 and hIAP act 0.914.
`Cc1[nH]c2ccc(-c3nnc(SCC(=O)c4ccc(F)cc4)o3)cc2c1C` gave hIAP inh -18.1, bIAP act 1, mIAP activ 0.433, bIAP inh 2.3, mIAP inh 56.7* and hIAP act 1.18.
For COc1ccc(/C=C(\NC(=O)c2ccc(C)cc2)C(=O)N2CCCCC2)cc1 the results were hIAP inh 13.3, mIAP activ 0.975, mIAP inh 2.5 and hIAP act 0.867.
Screening CCc1ccc(NC(=S)NC2CC3CCCC(C2)N3Cc2cccs2)cc1 (centres undefined) returned hIAP inh -50.1, bIAP act 1.6, mIAP activ 5.7*, bIAP inh -56.2, mIAP inh -469.8 and hIAP act 1.5.
COc1ccc(S(=O)(=O)N2CCCC(C(=O)N3CCCC3)C2)cc1OC (centres undefined) was read as hIAP inh -6.2, mIAP activ 1.02, mIAP inh -2.2 and hIAP act 1.06.
O=C(NCCc1ccccc1)c1cc(-c2ccccc2)c(N2CCOCC2)s1 was read as hIAP inh -15.9, mIAP activ 2.81*, mIAP inh -181.3 and hIAP act 1.16.
Screening C#CCOCCOCCOCCNc1nc(N2CCN(C(=O)[C@H](Cc3cc4ccccc4[nH]3)n3cc([C@@H](N)C(C)CC)nn3)CC2)nc(N2CCN(C(=O)[C@H](Cc3cc4ccccc4[nH]3)n3cc([C@@H](N)Cc4ccc(O)cc4)nn3)CC2)n1 (some centres undefined) returned hIAP inh -10.7, bIAP act 2.2*, mIAP activ 2.08*, bIAP inh -115.9, mIAP inh -108.2 and hIAP act 1.11.
CN(C)S(=O)(=O)c1cccc(-c2nn(-c3ccccc3)cc2/C=C2\SC(=S)NC2=O)c1 was read as bIAP act 2.1* and bIAP inh -108.0.
